Assay: Inhibition of yeast alpha glucosidase after 30 mins
Design: species or system Saccharomyces cerevisiae
Outline: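 Baker's yeast α-glucosidase (0.04 U/mL) preincubated 30 min with inhibitor in 0.067 M K2HPO4/KH2PO4 buffer, pH 6.8, at 37 °C; inhibitor and substrate dissolved in DMSO, final DMSO 10%. Reaction started with 0.5 mM substrate, run 5 min at 37 °C, quenched with 0.1 M Na2CO3 (pH 9.8). Absorbance at 405 nm read immediately as hydrolysis rate; triplicate.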

With `CCOC(=O)[C@]1(C)CCC[C@@]2(C)[C@@H]3CC[C@@]4(C)C[C@]3(CC[C@@H]21)CC4=O` the IC50 was > 200 µM.
Molecule `CCOC(=O)[C@]1(C)CCC[C@@]2(C)[C@@H]3CC[C@@]4(C)C[C@]3(CC[C@@H]21)[C@H](CO)[C@H]4O` has an IC50 of 86.2 µM.
Molecule `CCCOC(=O)[C@]1(C)CCC[C@@]2(C)[C@@H]3CC[C@@]4(C)C[C@]3(CC[C@@H]21)[C@H](CO)[C@H]4O` has an IC50 of 85.4 µM.
Work on `CCCCOC(=O)[C@]1(C)CCC[C@@]2(C)[C@@H]3CC[C@@]4(C)C[C@]3(CC[C@@H]21)[C@H](CO)[C@H]4O` yielded an IC50 of 87.2 µM.
With `CC(C)COC(=O)[C@]1(C)CCC[C@@]2(C)[C@@H]3CC[C@@]4(C)C[C@]3(CC[C@@H]21)[C@H](CO)[C@H]4O` the IC50 was 102 µM.
`CC(C)(C)OC(=O)[C@]1(C)CCC[C@@]2(C)[C@@H]3CC[C@@]4(C)C[C@]3(CC[C@@H]21)[C@H](CO)[C@H]4O` showed an IC50 of 114 µM.
`CC(C)CCOC(=O)[C@]1(C)CCC[C@@]2(C)[C@@H]3CC[C@@]4(C)C[C@]3(CC[C@@H]21)[C@H](CO)[C@H]4O` showed an IC50 of 116 µM.
For `C[C@]12CC[C@H]3[C@]4(C)CCC[C@@](C)(C(=O)OCCO)[C@H]4CC[C@@]3(C1)[C@H](CO)[C@H]2O`, the IC50 was > 200 µM.
`COC(=O)[C@]1(C)CCC[C@@]2(C)[C@@H]3CC[C@@]4(C)C[C@]3(CC[C@@H]21)[C@H](CO)[C@H]4O` gave an IC50 of 96.5 µM.
With `C[C@@]12CC[C@@H]3[C@@](CC[C@H]4[C@@]3(C)CCC[C@@]4(C)C(=O)O)(C[C@@H]1N)C2` the IC50 was > 200 µM.
With `CCOC(=O)[C@]1(C)CCC[C@@]2(C)[C@@H]3CC[C@@]4(C)C[C@]3(CC[C@@H]21)C[C@@H]4N` the IC50 was 91.2 µM.
In the case of `CCOC(=O)[C@]1(C)CCC[C@@]2(C)[C@@H]3CC[C@@]4(C)C[C@]3(CC[C@@H]21)c1c4[nH]c2ccccc12`, the IC50 is reported as 68.2 µM.
With `C[C@@]12CC[C@@H]3[C@@](CC[C@H]4[C@@]3(C)CCC[C@@]4(C)C(=O)O)(C/C1=N/O)C2` the IC50 was 92.1 µM.
With `CCOC(=O)[C@]1(C)CCC[C@@]2(C)[C@@H]3CC[C@@]4(C)C[C@]3(CC[C@@H]21)C/C4=N\O` the IC50 was 88.9 µM.
For `CCOC(=O)[C@]1(C)CCC[C@@]2(C)[C@@H]3CC[C@@]4(C)C[C@]3(CC[C@@H]21)[C@H](COC(=O)c1ccccc1)C4=O`, the IC50 was > 200 µM.
For `C=C1C(=O)[C@@]2(C)CC[C@@H]3[C@]1(CC[C@H]1[C@@]3(C)CCC[C@@]1(C)C(=O)OCC)C2`, the IC50 was > 200 µM.
In the case of `C[C@@]12CC[C@@H]3[C@@](CC[C@H]4[C@@]3(C)CCC[C@@]4(C)C(=O)O)(CC(=O)O1)C2`, the IC50 is reported as 139 µM.
For `C[C@]12CC[C@@H]3[C@](CC[C@H]4[C@@]3(C)CCC[C@@]4(C)C(=O)O)(C1)c1c2[nH]c2ccccc12`, the IC50 was 83.2 µM.
For `CCOC(=O)[C@]1(C)CCC[C@@]2(C)[C@@H]3CC[C@@]4(C)C[C@]3(CC[C@@H]21)[C@H](COC(C)=O)C4=O`, the IC50 was > 200 µM.
In the case of `C=CC(=O)O[C@@H]1C[C@]23CC[C@H]4[C@@](C)(CCC[C@@]4(C)C(=O)OCC)[C@@H]2CC[C@@]1(C)C3`, the IC50 is reported as > 200 µM.
Work on `C[C@]12CC[C@H]3[C@]4(C)CCC[C@@](C)(C(=O)O)[C@H]4CC[C@@]3(C1)[C@H](CO)[C@H]2O` yielded an IC50 of 149 µM.
Molecule `C[C@@]12CC[C@@H]3[C@@](CC[C@H]4[C@@]3(C)CCC[C@@]4(C)C(=O)O)(C[C@H]1O)C2` has an IC50 of 156 µM.
With `C[C@]12CC[C@H]3[C@]4(C)CCC[C@@](C)(C(=O)OCc5ccccc5)[C@H]4CC[C@@]3(C1)[C@H](CO)[C@H]2O` the IC50 was > 200 µM.
With `CCOC(=O)[C@]1(C)CCC[C@@]2(C)[C@@H]3CC[C@@]4(C)C[C@]3(CC[C@@H]21)[C@H](COC(C)=O)[C@H]4O` the IC50 was 132 µM.
Work on `CCOC(=O)[C@]1(C)CCC[C@@]2(C)[C@@H]3CC[C@@]4(C)C[C@]3(CC[C@@H]21)[C@H](CO)C4=O` yielded an IC50 of 143 µM.
For `CCOC(=O)[C@]1(C)CCC[C@@]2(C)[C@@H]3CC[C@@]4(C)C[C@]3(CC[C@@H]21)CC(=O)N4`, the IC50 was 72.4 µM.
In the case of `CCOC(=O)[C@]1(C)CCC[C@@]2(C)[C@@H]3CC[C@@]4(C)C[C@]3(CC[C@@H]21)CC(=O)O4`, the IC50 is reported as 118 µM.
With `CCN[C@H]1C[C@]23CC[C@H]4[C@@](C)(CCC[C@@]4(C)C(=O)OCC)[C@@H]2CC[C@@]1(C)C3` the IC50 was 114 µM.
Work on `CCOC(=O)[C@]1(C)CCC[C@@]2(C)[C@@H]3CC[C@@]4(C)C[C@]3(CC[C@@H]21)[C@H](COC(=O)c1ccccc1)[C@H]4O` yielded an IC50 of 112 µM.
For `CCOC(=O)[C@]1(C)CCC[C@@]2(C)[C@@H]3CC[C@@]4(C)C[C@]3(CC[C@@H]21)C[C@H]4O`, the IC50 was 132 µM.
For `CC(C)OC(=O)[C@]1(C)CCC[C@@]2(C)[C@@H]3CC[C@@]4(C)C[C@]3(CC[C@@H]21)[C@H](CO)[C@H]4O`, the IC50 was 97.2 µM.
With `C=CCOC(=O)[C@]1(C)CCC[C@@]2(C)[C@@H]3CC[C@@]4(C)C[C@]3(CC[C@@H]21)[C@H](CO)[C@H]4O` the IC50 was 143 µM.
`C[C@@]12CC[C@@H]3[C@@](CC[C@H]4[C@@]3(C)CCC[C@@]4(C)C(=O)O)(CC(=O)N1)C2` [ISOSTEVIOL LACTAM] showed an IC50 of 81.6 µM.
For `C[C@@]12CC[C@@H]3[C@@](CC[C@H]4[C@@]3(C)CCC[C@@]4(C)C(=O)O)(CC1=O)C2` [ISOSTEVIOL], the IC50 was > 200 µM.

From ChEMBL document CHEMBL1152716, “Stereoselective synthesis of bioactive isosteviol derivatives as alpha-glucosidase inhibitors” (Bioorg Med Chem, 2009)
